One test deals with Staphylococcus aureus. Kind of test: Antibacterial activity against Staphylococcus aureus ATCC 29213 incubated for 16 to 18 hrs by broth microdilution method. Type of test: functional. The method, boiled down: (§1)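 Colonies pre-grown 16−18 h at 37 °C in moist 5% CO₂ (Staph. aureus on LB agar; the others on GC agar with 1% IsoVitaleX), then diluted in BHI + 1% IsoVitaleX. Inoculum set by OD (600 nm Staph. aureus and S. pneumoniae; 550 nm N. meningitidis) to give ∼5 × 10⁵ cfu/mL per well. Twofold dilutions run 128–0.0625 μg/mL final. DMSO-only and medium blanks were included, with three independent plates, incubated 16−18 h at 37 °C in 5% CO₂.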

For the next test, the system named is Streptococcus pneumoniae. As to the kind of experiment: Antibacterial activity against Streptococcus pneumoniae ATCC 49619 incubated for 16 to 18 hrs by broth microdilution method. Type of test: functional. The method, boiled down:
as §1
A general note: Dilution methods test growth across graded concentrations, often in twofold steps.

Another test has as its system Neisseria meningitidis. Kind of test: Antibacterial activity against Neisseria meningitidis H44/76 incubated for 16 to 18 hrs by broth microdilution method. It is filed as functional. The method, boiled down:
as §1

For test [1], the target named is ATP-dependent Clp protease proteolytic subunit (Escherichia coli (strain K12)) (UniProt P0A6G7). Kind of test: Activation of Escherichia coli ClpP assessed as degradation of casein-FITC substrate at 5 uM fluorescence-based biochemical assay.
Sequence of ATP-dependent Clp protease proteolytic subunit (Escherichia coli (strain K12)) (P0A6G7 whole entry): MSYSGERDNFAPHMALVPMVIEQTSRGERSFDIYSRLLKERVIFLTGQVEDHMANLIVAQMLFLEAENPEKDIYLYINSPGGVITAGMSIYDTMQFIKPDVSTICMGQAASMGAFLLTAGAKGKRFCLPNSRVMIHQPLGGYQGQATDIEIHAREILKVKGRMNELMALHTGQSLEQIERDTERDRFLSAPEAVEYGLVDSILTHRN
Test [2] has as its target ATP-dependent Clp protease proteolytic subunit (Escherichia coli (strain K12), UniProt P0A6G7). Kind of test: Activation of Escherichia coli ClpP by ITC method. For orientation: Isothermal titration calorimetry measures the heat released or taken up as one component is titrated into another.

This is an account of results in ChEMBL document CHEMBL3352552, “Total synthesis and antibacterial testing of the A54556 cyclic acyldepsipeptides isolated from Streptomyces hawaiiensis” (J Nat Prod, 2014).

Converted amounts (≈) assume the structure as drawn. The source made the active and inactive calls. Where a SMILES comes first, the peptide text is derived from it. Bridges are numbered along the chain shown (N, C = ends). [ ]: non-standard residue; d: D form. The star is where a group is joined. Octatrienoyl(2E,4E,6E) = C/C=C/C=C/C=C/C(=O)*; Hexadienoyl(2E,4E) = C/C=C/C=C/C(=O)*; Pro(4R-Me) = C[C@H]1CN[C@H](C(=O)O)C1; NMeA = CN[C@@H](C)C(=O)O; X1 = CCC/C=C/C=C/C(=O)* Bounds are passed on as bounds.

Sequence of ATP-dependent Clp protease proteolytic subunit (P0A6G7 whole entry): as above

As for `CCC/C=C/C=C/C(=O)N[C@@H](Cc1ccccc1)C(=O)N[C@H]1COC(=O)[C@@H]2C[C@@H](C)CN2C(=O)[C@H](C)NC(=O)[C@H](C)N(C)C(=O)[C@@H]2CCCN2C1=O` (X1-FSP[NMeA]A[Pro(4R-Me)]; ester 2-C), the figures for the MIC in the test with Staphylococcus aureus, against Streptococcus pneumoniae and against Neisseria meningitidis were 0.5 µg/mL (≈ 0.694 µM), less than 0.0625 µg/mL and less than 0.0625 µg/mL, respectively. Further, the outcome in test [1] was Active.

As for `C[C@@H]1C[C@H]2C(=O)OC[C@H](NC(=O)[C@H](Cc3ccccc3)NC(=O)/C=C/C=C/CO)C(=O)N3CCC[C@H]3C(=O)N(C)[C@@H](C)C(=O)N[C@@H](C)C(=O)N2C1` (stereo in doubt), the MIC against Staphylococcus aureus was determined as 128 µg/mL (≈ 181 µM); against Streptococcus pneumoniae it was 0.25 µg/mL (≈ 0.353 µM); in the test on Neisseria meningitidis, 64 µg/mL (≈ 90.3 µM). In addition, the result in test [1] was inactive.

As for `C/C=C/C=C/C(=O)N[C@@H](Cc1ccccc1)C(=O)N[C@H]1COC(=O)[C@@H]2CCCN2C(=O)[C@H](C)NC(=O)[C@H](C)N(C)C(=O)[C@@H]2CCCN2C1=O` ({Hexadienoyl(2E,4E)}-FSP[NMeA]AP; ester 2-C), the values for the MIC against Staphylococcus aureus, against Streptococcus pneumoniae and with Neisseria meningitidis were 16 µg/mL (≈ 23.6 µM), 0.25 µg/mL (≈ 0.368 µM) and 4 µg/mL (≈ 5.89 µM), respectively. The outcome in test [1] was inactive.

For `C/C=C/C=C/C(=O)N[C@@H](Cc1ccccc1)C(=O)N[C@H]1COC(=O)[C@@H]2C[C@@H](C)CN2C(=O)[C@H](C)NC(=O)[C@H](C)N(C)C(=O)[C@@H]2CCCN2C1=O` ({Hexadienoyl(2E,4E)}-FSP[NMeA]A[Pro(4R-Me)]; ester 2-C), the MIC against Staphylococcus aureus was found to be 4 µg/mL (≈ 5.77 µM); with Streptococcus pneumoniae, 0.125 µg/mL (≈ 0.18 µM); in the test with Neisseria meningitidis, 2 µg/mL (≈ 2.89 µM). Also, the result in test [1] was inactive.

On to `C/C=C/C=C/C=C/C(=O)N[C@@H](Cc1ccccc1)C(=O)N[C@H]1COC(=O)[C@@H]2CCCN2C(=O)[C@H](C)NC(=O)[C@H](C)N(C)C(=O)[C@@H]2CCCN2C1=O` ({Octatrienoyl(2E,4E,6E)}-FSP[NMeA]AP; ester 2-C), for which the MIC in the test with Staphylococcus aureus was found to be 16 µg/mL (≈ 22.7 µM); in the test with Streptococcus pneumoniae, 0.5 µg/mL (≈ 0.709 µM); against Neisseria meningitidis it was 0.5 µg/mL (≈ 0.709 µM). Besides, the outcome in test [1] was Active. In test [2], this molecule showed a Kd of 700 nM.

Consider `C/C=C/C=C/C=C/C(=O)N[C@@H](Cc1ccccc1)C(=O)N[C@H]1COC(=O)[C@@H]2C[C@@H](C)CN2C(=O)[C@H](C)NC(=O)[C@H](C)N(C)C(=O)[C@@H]2CCCN2C1=O` ({Octatrienoyl(2E,4E,6E)}-FSP[NMeA]A[Pro(4R-Me)]; ester 2-C), for which the minimum inhibitory concentration (MIC) was 4 µg/mL (≈ 5.56 µM) in the test with Staphylococcus aureus, less than 0.0625 µg/mL in the test on Streptococcus pneumoniae and 0.125 µg/mL (≈ 0.174 µM) against Neisseria meningitidis. Further, the result in test [1] was Active. In test [2], this molecule showed a Kd of 300 nM.

For the molecule `NC[C@@H]1O[C@@H](O[C@H]2[C@H](O)[C@@H](O[C@H]3O[C@H](CO)[C@@H](O)[C@H](N)[C@H]3O)[C@H](N)C[C@@H]2N)[C@@H](O)[C@H](O)[C@H]1O` [KANAMYCIN A], inhibition of growth against Neisseria meningitidis (MIC) required 64 µg/mL (≈ 132 µM).

`CN[C@H](CC(C)C)C(=O)N[C@H]1C(=O)N[C@@H](CC(N)=O)C(=O)N[C@H]2C(=O)N[C@H]3C(=O)N[C@H](C(=O)N[C@H](C(=O)O)c4cc(O)cc(O)c4-c4cc3ccc4O)[C@H](O)c3ccc(c(Cl)c3)Oc3cc2cc(c3O[C@@H]2O[C@H](CO)[C@@H](O)[C@H](O)[C@H]2O[C@H]2C[C@](C)(N)[C@H](O)[C@H](C)O2)Oc2ccc(cc2Cl)[C@H]1O` [VANCOMYCIN] registered an MIC against Streptococcus pneumoniae of 2 µg/mL (≈ 1.38 µM).

What is called MIC is the smallest concentration in the dilution series that meets the test's criterion for growth inhibition. Higher therefore signals weaker potency. Usually Kd stands for the free concentration of one partner at which half of the binding sites on the other are occupied at equilibrium, for simple one-to-one binding. A high value points to lower affinity.
